In general, pIC50 refers to the IC50 on a negative log10 scale, so that one unit is a factor of ten. For orientation: inhibition means the percentage by which the read-out fell short of the control.

The record followed here is ChEMBL document CHEMBL4152204, “Discovery of N-hydroxy-3-alkoxybenzamides as direct acid sphingomyelinase inhibitors using a ligand-based pharmacophore model” (Eur J Med Chem, 2018).

pIC50: −log10 of the molar value. Calls of active or inactive are those of the source. The rule behind the calls is not given here.

Test [1] relates to NIH3T3. Nature of the test: Cytoprotective activity against UV-induced apoptosis in mouse NIH/3T3 cells assessed as viable cells at 40 uM preincubated for 20 hrs followed by UV irradiation for 5 mins and measured after 24 hrs by flow cytometric analysis (reference value: 12.6%). It is filed as functional. The settings on record: NIH3T3, light or radiation study, read-out: Activity.

The subject of test [2] is NIH3T3. Nature of the test: Cytotoxicity against mouse NIH/3T3 cells after 24 hrs by MTT assay. It counts as cell-based. As to conditions: NIH3T3, 24 h.
The target in test [3] is T1, Sphingomyelin phosphodiesterase (Mus musculus) (UniProt Q04519).
T1 sequence (whole entry): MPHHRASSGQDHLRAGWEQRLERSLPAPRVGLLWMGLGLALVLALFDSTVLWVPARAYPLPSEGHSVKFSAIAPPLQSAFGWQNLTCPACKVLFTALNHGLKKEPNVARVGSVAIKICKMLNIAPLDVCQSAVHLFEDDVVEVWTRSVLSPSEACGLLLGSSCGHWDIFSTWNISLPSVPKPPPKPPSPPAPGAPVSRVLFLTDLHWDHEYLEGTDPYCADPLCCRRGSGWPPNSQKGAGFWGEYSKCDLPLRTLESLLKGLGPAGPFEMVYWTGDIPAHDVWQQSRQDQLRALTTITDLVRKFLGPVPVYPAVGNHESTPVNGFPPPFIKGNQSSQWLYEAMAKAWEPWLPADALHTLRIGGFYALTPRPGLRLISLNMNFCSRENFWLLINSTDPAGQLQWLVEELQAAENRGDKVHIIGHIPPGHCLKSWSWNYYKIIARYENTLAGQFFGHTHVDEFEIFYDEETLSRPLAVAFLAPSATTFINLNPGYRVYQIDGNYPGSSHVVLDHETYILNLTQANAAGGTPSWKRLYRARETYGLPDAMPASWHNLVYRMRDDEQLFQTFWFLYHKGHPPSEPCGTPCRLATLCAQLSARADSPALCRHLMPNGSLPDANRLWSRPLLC
Nature of the test: Inhibition of acid sphingomyelinase in mouse NIH/3T3 cells assessed as increase in […] level at 5 uM after 20 hrs by LC-MS/MS analysis relative to control. It counts as cell-based. Also on record: scale not given: the % may be the effect or the level left. An outline of the steps:
(§1)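 NIH3T3 cells in DMEM with 10% FBS, 37 °C, 5% CO₂; at 90% confluence given fresh medium plus inhibitor (5, 10, 20 µM) for 20 h; total ceramides and sphingomyelin quantified by LC-MS-MS versus untreated control; mean ± SD of three independent experiments, Student's t-test.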

Test [4] has as its target T1, Sphingomyelin phosphodiesterase (Mus musculus). Nature of the test: Inhibition of acid sphingomyelinase in mouse NIH/3T3 cells assessed as ceramide levels at 20 uM after 20 hrs by LC-MS/MS analysis relative to control. It counts as cell-based. An outline of the steps:
as §1

Test [5] has as its target T2, Sphingomyelin phosphodiesterase 2 (Homo sapiens) (UniProt O60906).
T2 sequence (whole entry): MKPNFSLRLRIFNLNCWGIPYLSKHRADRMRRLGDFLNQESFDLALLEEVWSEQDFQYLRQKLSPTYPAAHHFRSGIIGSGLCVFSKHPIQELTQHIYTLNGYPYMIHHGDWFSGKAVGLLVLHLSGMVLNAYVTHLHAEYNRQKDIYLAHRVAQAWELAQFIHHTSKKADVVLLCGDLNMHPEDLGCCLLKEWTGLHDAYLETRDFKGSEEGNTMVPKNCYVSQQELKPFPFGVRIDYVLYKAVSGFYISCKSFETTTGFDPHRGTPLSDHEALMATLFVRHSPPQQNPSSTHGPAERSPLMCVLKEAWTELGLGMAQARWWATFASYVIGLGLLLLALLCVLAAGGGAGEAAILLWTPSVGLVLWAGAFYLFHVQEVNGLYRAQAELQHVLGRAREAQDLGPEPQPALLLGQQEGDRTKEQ
Nature of the test: Inhibition of neutral sphingomyelinase (unknown origin) assessed as reduction in NBD-ceramide release at 100 uM by TLC based fluorescence assay.

For test [6], the system named is NIH3T3. Nature of the test: Cytoprotective activity against UV-induced apoptosis in mouse NIH/3T3 cells assessed as early apoptotic cells at 40 uM preincubated for 20 hrs followed by UV irradiation for 5 mins and measured after 24 hrs by flow cytometric analysis (reference value: 79.5%). It is filed as functional. A general note: A flow cytometer gives signals particle by particle.

As for `CCCCCCCCCCOc1cc(C(=O)NO)ccc1OC`, the viability at 40 µM in test [1] stood at 50.9%. In addition, in test [2], the pIC50 was 4.29. For the same molecule, the Activity in test [3] was 31.9%; in test [6], 41.1%. In addition, the inhibition in test [4] is 42.6%. In test [5], the inhibition result is “inactive”.
